This is a sample that favours compounds with a hit; in the whole collection about 3.5% have one here.
MrgX1 agonist = activates human MrgX1 receptor signaling | Q96LB2 | MrgX1-HEK293 cells, Fluo-4 calcium fluorescence, agonist mode; active compounds read high | B-score at 10 µM | actives 0.44% (n = 310,000);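 active = calcium response B-score plate-corrected fluorescence ratio at least 3 library SD, with starting fluorescence B-score inside 5 SD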
Target sequence (Q96LB2 whole entry, looked up): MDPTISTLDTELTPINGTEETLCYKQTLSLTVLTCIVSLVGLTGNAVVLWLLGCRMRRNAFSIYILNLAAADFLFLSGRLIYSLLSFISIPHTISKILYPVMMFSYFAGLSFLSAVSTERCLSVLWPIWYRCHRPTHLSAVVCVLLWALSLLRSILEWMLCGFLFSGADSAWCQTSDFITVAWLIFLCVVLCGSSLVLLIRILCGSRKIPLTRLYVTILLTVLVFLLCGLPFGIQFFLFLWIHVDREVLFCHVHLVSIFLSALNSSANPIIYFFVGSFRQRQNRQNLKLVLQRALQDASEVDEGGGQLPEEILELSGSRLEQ
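System: HEK293 cells stably expressing human MrgX1 receptor; Dosing: test compound in the initial addition of three; Schedule: overnight plating, then 30 min 37 °C plus 30 min room-temperature dye loading; Detection: kinetic calcium dye fluorescence, Fluo-4 NW; Controls: per-plate positive and negative controls for Z′ factor.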
MrgX1 PAM = allosterically activates human MrgX1 receptor signaling. MrgX1-HEK293, Fluo-4 calcium flux, FDSS; active compounds read high. B-score at 10 µM. actives 0.63% (n = 310,000). AID 588675;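 active = plate-corrected calcium response at least 3 library SD above typical, normal starting fluorescence, not activating the receptor alone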;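 note: compound read alongside a low EC10 to EC30 dose of BAM8-22 agonist; peak minus trough fluorescence over baseline measured at the second addition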
RGS4 pot = RGS4 potentiation or activation; B-score at 10 µM; HEK293 M3R/inducible RGS4, carbachol calcium flux Fluo4; active compounds read low; actives 0.92% (n = 310,000);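 active = B-score of the integrated calcium signal more than 4 SD below the library mean, with starting fluorescence not abnormally high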;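 note: negative B-score means reduced calcium response which marks RGS4 activation or potentiation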
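test system = HEK293 cells with stable M3R and inducible RGS4 | schedule = recording 10 s baseline at 1 Hz, 100 s post-agonist | technique = Fluo4-AM (2 µM) calcium-flux fluorescence, kinetic read | measure = Agonist-evoked peak-minus-minimum fluorescence over baseline, integrated ratio, B score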
MrgX1 antagonist = antagonists of human MrgX1 receptor; Q96LB2; MRGX1-HEK293 calcium flux, Fluo-4, BAM8-22 antagonism; active compounds read low; B-score at 10 µM; actives 1.3% (n = 310,000); AID 588676;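 active = calcium-response B-score plate-corrected more than 3 library SD below zero, starting fluorescence within 5 deviations, no agonist response on first addition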;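 note: peak minus trough fluorescence over baseline after final BAM8-22 challenge near maximal dose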
RGS4 inh = human RGS4 inhibition; actives 0.45% (n = 310,000); HEK293 M3R/RGS4 inducible, Fluo-4 calcium flux; active compounds read high; triggered by carbachol at its EC20; P49798; B-score at 10 µM;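 active = B-score, a plate-corrected calcium signal, over three deviations above library mean, with baseline fluorescence within five deviations of library mean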;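 note: RGS4 expression induced by doxycycline in cells with stable M3 receptor; B-score is computed from the integrated fluorescence ratio over baseline after carbachol; higher B-score means a larger calcium signal and so more RGS4 inhibition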
Target sequence (P49798 whole entry, looked up): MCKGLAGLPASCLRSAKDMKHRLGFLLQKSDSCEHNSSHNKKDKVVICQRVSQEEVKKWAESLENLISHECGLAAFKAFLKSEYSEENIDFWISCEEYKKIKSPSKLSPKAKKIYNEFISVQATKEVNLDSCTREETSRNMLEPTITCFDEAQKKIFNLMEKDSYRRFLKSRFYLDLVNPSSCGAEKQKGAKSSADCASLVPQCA
* = called active by the depositor; i = inactive; . = not tested or not shown.

SMILES | MrgX1 agonist | MrgX1 PAM | RGS4 pot | MrgX1 antagonist | RGS4 inh
c1ccc2c(c1)CCN(c1ncnc3c1[nH]c1ccccc13)C2 | i | i | i | -8.2* | i
Cc1cccc(C(=O)Oc2ccc(/C=N/O)cc2)c1 | i | 7.7* | i | i | i
COc1ccc(-c2csc(NC(=O)COc3ccc(N(C)S(=O)(=O)c4ccc(C)cc4)cc3)n2)cc1 | i | i | i | i | i
O=C(COC(=O)[C@@H]1CCCN1S(=O)(=O)c1ccc(Cl)cc1)NC12CC3CC(CC(C3)C1)C2 | i | i | i | i | i
COc1cc2ccccc2cc1C(=O)Nc1ccccc1N1CCCC1 | i | i | -7.3* | i | i
O=C(C1CCC(Cn2c(=S)[nH]c3ccccc3c2=O)CC1)N1CCN(c2ccccc2)CC1 (stereo unspecified) | i | i | i | i | 5.4*
C=C1C(=O)C=C2CN(C(=O)c3ccccc3)[C@@](Cc3ccc(F)cc3)(C(=O)OC)[C@@H]12 | 47* | i | i | i | 15*
Cc1c(O)nc(SCC(=O)Nc2ccc3c4c(cccc24)CC3)n(-c2ccc(F)cc2)c1=O | i | i | i | i | i
Cc1nc(N/N=C/c2ccccc2)nc(N(C)c2ccccc2)c1[N+](=O)[O-] | i | i | i | -7.6* | i
CCOc1ccc(C(CC(=O)O)NC(=O)COc2ccccc2)cc1OC (stereo unspecified) | i | i | i | -5.8* | i
CCOC(CNc1ncnc2c1cnn2C)OCC | i | i | i | i | i
Cc1ccc(NC(=O)c2cccc(S(=O)(=O)N3CCN(c4ccccc4)CC3)c2)nc1 | i | i | i | i | i
CN(C)c1ccc(/C=C/c2nc3ccccc3s2)cc1 | i | i | -7.5* | -6.3* | i
O=C(N/N=C/c1cccc(OC(=O)c2ccccc2Cl)c1)c1cccnc1 | i | i | -7.7* | i | i
O=C1/C(=C\c2ccc(O)cc2)SC(=S)N1/N=C/c1ccc(O)cc1 | 39* | i | i | i | i
CCN1CCC(N2CCN(c3ccccc3OC)CC2)CC1 | i | i | i | i | i
c1ccc(C(c2ccccc2)c2noc(CN3CCN(C4CCCC4)CC3)n2)cc1 | i | i | i | i | i
O=C1/C(=C/c2ccccn2)COc2ccccc21 | i | 6.7* | i | i | i
COc1c2c(nc3occc13)C(CC=C(C)C)(OC)C(=O)C=C2 (stereo unspecified) | i | 12* | i | i | i
COCCNC(=S)NN=C1CCCCCC1 | . | . | i | . | i
CC/C(=N\NS(=O)(=O)c1ccc(C)cc1)c1ccco1 | i | i | i | i | i
CCC(C)(C)c1ccc(OCCCC[n+]2cccc(C)c2)c(C(C)(C)CC)c1 | . | . | -8.1* | . | i
O=C(CSCc1cc(=O)n2ccsc2n1)Nc1ccc(F)cc1 | i | i | i | i | i
O=S(=O)(c1cnc[nH]1)N1CCN(C(c2ccc(F)cc2)c2ccc(F)cc2)CC1 | i | i | i | i | i
Cc1cccc(Nc2nc(N)nc(CSc3nccc(C)n3)n2)c1 | i | i | i | i | i
SMILES | MrgX1 agonist | MrgX1 PAM | RGS4 pot | MrgX1 antagonist | RGS4 inh
CC(CSc1nc2ccccc2s1)Cn1c(N2CCCC2)nc2c1c(=O)[nH]c(=O)n2C (stereo unspecified) | i | i | i | i | i
Cc1ccccc1C(=O)c1cccn1CC(=O)NCc1ccc2c(c1)OCO2 | i | i | i | i | i
Cc1nc(SCC(=O)O)c2oc3ccccc3c2n1 | i | i | i | i | i
CCC(c1nnnn1Cc1cccs1)N1CCN(c2nc3ccccc3s2)CC1 (stereo unspecified) | i | i | i | i | i
Cc1c(C=O)c2ccccn2c1C(=O)c1ccc(Cl)c([N+](=O)[O-])c1 | i | i | i | -4.6* | i
C/C(=C\C(=S)Nc1ccccc1)Nc1cccc2ccccc12 | i | i | i | i | i
CCOC(=O)N1CCN(S(=O)(=O)c2ccc(F)c(C(=O)Nc3cccc(Cl)c3C)c2)CC1 | i | i | i | i | i
Cc1nn(Cc2ccccc2)c(Cl)c1/C=C/C(=O)OC(C)C(=O)N1CCCC1 (stereo unspecified) | i | i | i | -5.9* | i
O=C(c1cccs1)c1no[n+]([O-])c1C(=O)c1cccs1 | 99* | i | -7* | i | i
Cc1ccc(C(=O)O)cc1-c1ccc(C=C2C(=O)c3ccccc3C2=O)o1 | 41* | i | i | i | i
COc1ccc(-n2nc(C(=O)NCC(=O)NC3CCCCC3)c3ccccc3c2=O)cc1 | i | i | i | i | i
COc1cc(C(=O)COC(=O)c2cc([N+](=O)[O-])ccc2N2CCOCC2)ccc1OC(F)F | i | i | i | -6.2* | i
C=CCNC(=S)NNC(=O)c1ccc([N+](=O)[O-])cc1 | i | i | i | -7.9* | i
Cc1cc(C(=O)O)ccc1-n1c(C)cc(C=C2C(=O)c3ccccc3C2=O)c1C | 29* | i | i | i | i
Cc1ncc(CO)c(/C=N/NC(=O)c2ccc(Br)cc2)c1O | i | i | i | i | 8.4*
Cc1ccccc1NC(=O)COC(=O)Cc1ccsc1 | i | i | i | i | i
COc1ccccc1NC(=O)CSc1nc(=O)n2cc(C)ccc2n1 | i | i | i | i | i
Cc1ccc(-c2cc(C(=O)Nc3ccncc3)c3ccccc3n2)cc1 | i | i | i | -7.6* | i
O=C1/C(=C/c2cccc(Br)c2)SC(=S)N1/N=C/c1cc([N+](=O)[O-])ccc1O | i | i | i | i | i
Nc1nc(SCC(=O)Nc2ccc3c(c2)OCO3)n[nH]1 | i | i | i | i | i
CC(C)[C@H](NS(=O)(=O)c1ccccc1)C(=O)OCC(=O)Nc1ccccc1Sc1ccccc1 | i | i | i | -6.4* | i
N#CC1(C#N)[C@@H](C(=O)C23CC4CC(CC(C4)C2)C3)C12CCOCC2 | i | i | i | -6.6* | i
O=C(c1ccco1)N1CCN(S(=O)(=O)c2cccc([N+](=O)[O-])c2)CC1 | i | i | i | i | i

Screening results: PubChem BioAssay, Johns Hopkins Ion Channel Center
